Assay results gathered from unrelated publications.
MAP2K6: Dual specificity mitogen-activated protein kinase kinase 6 (MAP2K6, Homo sapiens, UniProt P52564)

| SMILES | target | effect on | action | method | concentration | endpoint | result |
| --- | --- | --- | --- | --- | --- | --- | --- |
| C[C@@H]1CN(c2cc(-c3nn(C)c4ccc(OC5(C)CC5)cc34)ncn2)C[C@H](C)O1 | MAP2K6 | cell-free assay | – | competition with immobilised ligand | 1 µM | remaining binding | 89% |
| N#CCCc1ccc2c(c1)-c1[nH]c3ccc([N+](=O)[O-])cc3c1CC(=O)N2 | MAP2K6 | cell-free assay | – | – | 0.5 µM | remaining signal | 97.2% |
| CCN1CCC2(CC1)NC(=O)c1c(c3ccc(Cl)c(Cl)c3n1C)C2C#N (racemic) | MAP2K6 | thermal stability | – | DSF | 10 µM | ΔTm | 0 °C |
| CN1CC(Oc2cnc(C#N)cc2-c2ccn3nc(NC(=O)C4CC4)cc3c2)C1 | MAP2K6 | enzyme activity | inhibitor | – | 1 µM | inhibition | 21% |
| Cc1ccc(C(=O)NCc2ccsc2)cc1C#Cc1cn(C(C)C)c2ncnc(N)c12 | MAP2K6 | enzyme activity | inhibitor | – | 1 µM | activity vs control | 86% |
| CNCc1ccccc1-c1csc([C@@H](C)Nc2nc(C)nc3cc(OC)c(OC)cc23)c1 | MAP2K6 | cell-free assay | – | competition with immobilised ligand | 1 µM | remaining binding | 86% |
| Cc1ccc(NC(=O)c2ccc(CN3CCN(C)CC3)cc2)cc1Nc1nc(-c2cccnc2)cs1 | MAP2K6 | cell-free assay | – | – | 0.5 µM | remaining signal | 96.5% |
| CNC(=O)c1cc(Oc2ccc(NC(=O)Nc3ccc(Cl)c(C(F)(F)F)c3)cc2)ccn1 | MAP2K6 | enzyme activity | inhibitor | – | 0.3 µM | inhibition | -1% |
| O=C(Nc1cnc(Oc2ccc(F)cc2)nc1)N1CCc2ncccc2[C@@H]1c1ccc(F)cc1 | MAP2K6 | cell-free assay | – | competition with immobilised ligand | 1 µM | remaining binding | 77% |
| CNCc1ccc(-c2cc(-c3nc(-c4ccc(S(=O)(=O)C(C)C)cc4)cnc3N)on2)cc1 | MAP2K6 | enzyme activity | inhibitor | – | 0.4 µM | inhibition | 15% |
| FC(F)c1nc2ccccc2n1-c1nc(N2CCOCC2)nc(N2CCOCC2)n1 | MAP2K6 | enzyme activity | inhibitor | – | 10 µM | remaining activity | 83% |
| CN1CCC2(CC1)NC(=O)c1c(c3ccc(Cl)c(Cl)c3n1C)C2C#N (racemic) | MAP2K6 | thermal stability | – | DSF | 10 µM | ΔTm | 0 °C |
| Cc1ccc(NC(=O)c2ccc(C)c(C(F)(F)F)c2)cc1C#Cc1nn(C2CCC(O)CC2)c2ncnc(N)c12 (centres unmarked) | MAP2K6 | cell-free assay | – | – | 10 µM | remaining signal | 43% |
| Nc1ncnc2occ(-c3ccc(NC(=O)Nc4cc(C(F)(F)F)ccc4F)cc3)c12 | MAP2K6 | cell-free assay | inhibitor | – | 20 µM | remaining signal | 58% |
| Cn1c2c(c3ccc(Cl)c(Cl)c31)C(C#N)C1(CCCC1)NC2=O (centres unmarked) | MAP2K6 | thermal stability | – | DSF | 10 µM | ΔTm | 0 °C |
| CC(C)(C)c1nc2c(s1)c1nc(N)ncc1c1ccc(NS(=O)(=O)c3c(F)cccc3F)c(F)c12 | Dual specificity mitogen-activated protein kinase kinase 6 (MAP2K6, Homo sapiens, UniProt P52564, S207D/T211D) | enzyme activity | inhibitor | radiometric | 1 µM | remaining activity | 70% |
| CC(C)(O)c1cncc(-c2nc3ccc(F)cc3n2C2CC2)c1 | MAP2K6 | cell-free assay | – | competition with immobilised ligand | 1 µM | remaining binding | 100% |
| Cc1ccc(Nc2nccc(N(C)c3ccc4c(C)n(C)nc4c3)n2)cc1S(N)(=O)=O | MAP2K6 | enzyme activity | inhibitor | – | 10 µM | inhibition | 90% |

| SMILES | target | effect on | action | method | concentration | endpoint | result |
| --- | --- | --- | --- | --- | --- | --- | --- |
| COc1cc2ncnc(Nc3ccc(Oc4ccccc4)c(C)c3C)c2cc1OC | MAP2K6 | enzyme activity | inhibitor | – | 1 µM | inhibition | 2% |
| CCCCN(CCCC)C(=O)CN1C[C@@H](c2cc(OC)c3c(c2)OCO3)[C@H](C(=O)O)[C@H]1CC(C)(C)CCC | MAP2K6 | cell-free assay | – | competition with immobilised ligand | 1 µM | remaining binding | 90.8% |
| CCN(CC)CCNC(=O)c1c(C)[nH]c(/C=C2\C(=O)Nc3ccc(F)cc32)c1C | MAP2K6 | cell-free assay | – | – | 0.5 µM | remaining signal | 75.9% |
| O=C(Nc1cnn(-c2csc(C(=O)NC3COC3)c2)c1)Nc1c(F)cccc1Cl | MAP2K6 | enzyme activity | inhibitor | – | 5 µM | remaining activity | 94.4% |
| COc1cc(Nc2cnc(C#N)c(O[C@H](C)CN(C)C)n2)ncc1-c1cnn(C)c1 | MAP2K6 | enzyme activity | inhibitor | radiometric | 1 µM | remaining activity | 71% |
| Cc1sc(C(=O)NC2COC2)cc1-n1cc(NC(=O)Nc2c(F)cccc2Cl)cn1 | MAP2K6 | enzyme activity | inhibitor | – | 10 µM | remaining activity | 86.4% |
| Nc1nc(Nc2ccc(S(N)(=O)=O)cc2)nn1C(=O)c1c(F)cccc1F | MAP2K6 | cell-free assay | – | – | 0.5 µM | remaining signal | 90.5% |
| COc1cc(Cl)c(C(=O)N[C@@H](CN[C@H]2CC[C@@H](N)CC2)Cc2ccc(C#N)cc2)cc1-c1ccc(CN[C@H](C)c2ccc(C)cc2)o1 | MAP2K6 | enzyme activity | inhibitor | – | 1 µM | remaining activity | 88% |
| COc1cc2ncnc(Nc3ccc(F)c(Cl)c3)c2cc1OCCCN1CCOCC1 | MAP2K6 | cell-free assay | – | – | 0.5 µM | remaining signal | 90.1% |
| Cn1c2c(c3ccccc31)C(C#N)C(C)(C)NC2=O (centres unmarked) | MAP2K6 | thermal stability | – | DSF | 10 µM | ΔTm | 0 °C |
| Cc1cnc(NC2CCOCC2)nc1-n1cnc(C(=O)NC(CN)c2cc(F)cc(Cl)c2)c1 (centres unmarked) | MAP2K6 | enzyme activity | inhibitor | radiometric | 1 µM | remaining activity | 96% |
| CN(C)c1ncnc(-c2ccc3nc(Nc4cc(CN5CCN(C(=O)CC(F)(F)F)CC5)ccn4)[nH]c3c2)c1Cl | MAP2K6 | cell-free assay | – | competition with immobilised ligand | 1 µM | remaining binding | 92% |
| Cn1c2c(Cl)c(Cl)ccc2c2cn[nH]c(=O)c21 | MAP2K6 | thermal stability | – | DSF | 10 µM | ΔTm | 0.1 °C |
| CN(C)C(=O)Cn1cc(-c2nc([C@@](C)(c3ccc(-c4cnc(N)nc4)cc3)C3CC3)no2)cn1 | MAP2K6 | cell-free assay | – | competition with immobilised ligand | 1 µM | remaining binding | 100% |
| CN(C)C1CCN(CC#Cc2nn(C3CCCC3)c3nc(NCc4ccccc4)ncc23)C1 (centres unmarked) | MAP2K6 | enzyme activity | inhibitor | FRET | 0.1 µM | inhibition | 0% |
| CCC(=N\O)/C(C)=C/c1ccc(F)cc1 | MAP2K6 | cell-free assay | – | competition with immobilised ligand | 1 µM | remaining binding | 98% |
| CCN(CC)c1ccc(C2=NNC(=O)CC2C)cc1[N+](=O)[O-] (centres unmarked) | MAP2K6 | enzyme activity | inhibitor | – | 10 µM | remaining activity | 97% |
